Calls of active or inactive are those of the source. The calls are words filed in the database; no cut-off is given here.
How the values were obtained:
[1] = tested on: Mus musculus; assay: Anticonvulsant activity in ip dosed CF1 mouse assessed as protection against maximal electroshock-induced seizure after 30 mins; type: functional; conditions: 0.5 h
Outline: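 Adult male albino CF-1 (Carworth Farms No. 1) mice dosed ip under the NINDS ASP; maximal electroshock seizure test. For compounds with sufficient activity, a dose-response curve was run at the time of peak effect (hours).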

[2] = tested on: Mus musculus; assay: Anticonvulsant activity in ip dosed NMRI mouse assessed as protection against 6 Hz psychomotor seizure after 30 mins; type: functional; conditions: 0.5 h; for minimal effective dose: read-out: MED
Outline: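 Adult male NMRI mice dosed ip (UCB Pharma). 6 Hz psychomotor seizure model at 44 mA, per Kaminski and co-workers.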

[3] = tested on: Mus musculus; assay: Antinociceptive activity in NMRI mouse assessed as inhibition of formalin-induced neuropathic pain at 74 mg/kg, ip after 30 mins; type: functional; set-up: scale not given: the % may be the effect or the level left; conditions: route intraperitoneal
Outline: (§1)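 NMRI mice dosed ip at UCB Pharma, then tested in the formalin model of neuropathic pain. ED50 in mg/kg read 30 min after administration. Single-dose runs report the percentage protected.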

[4] = tested on: Mus musculus; assay: Antinociceptive activity in ip dosed NMRI mouse assessed as inhibition of formalin-induced neuropathic pain after 30 mins; type: functional; conditions: 0.5 h; outline: as §1
[5] = tested on: Mus musculus; assay: Anticonvulsant activity in ip dosed NMRI mouse assessed as protection against maximal electroshock-induced seizure after 30 mins; type: functional; conditions: 0.5 h; for minimal effective dose: read-out: MED
Outline: (§2)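 Adult male NMRI mice dosed ip (UCB Pharma). MES test run per the Klitgaard procedure. […] Single-dose runs report the percentage of animals protected.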

[6] = Neurotoxicity in ip dosed CF1 mouse assessed as minimal motor impairment after 30 mins; type: toxicity, organism-based; conditions: in vivo
[7] = organism: Mus musculus; assay: Protective index, ratio of TD50 for CF1 mouse to ED50 for CF1 mouse by maximal electroshock seizure test; type: functional
Outline: (§3)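 Protective index computed as rotorod (mice) or behavioral (rats) TD50 divided by MES ED50, both in mg/kg in the same species and route.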

[8] = tested on: Mus musculus; assay: Anticonvulsant activity in NMRI mouse assessed as protection against subcutaneous pentylenetetrazol-induced seizure at 30 to 300 mg/kg, ip after 0.5 to 4 hrs; type: functional, organism-based
[9] = Neurotoxicity in ip dosed NMRI mouse assessed as minimal motor impairment after 30 mins; type: toxicity, organism-based; conditions: in vivo
Outline: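 Adult male NMRI mice dosed ip at UCB Pharma. Neurological toxicity was scored on the rotorod test 30 min after dosing.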

[10] = tested on: Rattus norvegicus; assay: Anticonvulsant activity in po dosed Sprague-Dawley rat assessed as protection against maximal electroshock-induced seizure after 30 mins; type: functional; conditions: 0.5 h
[11] = organism: Rattus norvegicus; assay: Protective index, ratio of TD50 for Sprague-Dawley rat to ED50 for Sprague-Dawley rat by maximal electroshock seizure test; type: functional; outline: as §3
[12] = tested on: Mus musculus; assay: Anticonvulsant activity in ip dosed CF1 mouse assessed as protection against 6 Hz psychomotor seizure after 30 mins; type: functional; conditions: 0.5 h
Outline: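 Adult male albino CF-1 mice dosed ip (NINDS ASP). 6 Hz psychomotor seizure test at 32 mA, per Stables and Kupferberg.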

[13] = Neurotoxicity in po dosed Sprague-Dawley rat assessed as minimal motor impairment after 30 mins by rotorod test; type: toxicity, organism-based; conditions: in vivo
[14] = tested on: Mus musculus; assay: Antinociceptive activity in NMRI mouse assessed as inhibition of formalin-induced neuropathic pain at 71 mg/kg, ip after 30 mins; type: functional; set-up: scale not given: the % may be the effect or the level left; conditions: route intraperitoneal; outline: as §1
[15] = organism: Mus musculus; assay: Protective index, ratio of TD50 for NMRI mouse to ED50 for NMRI mouse formalin-induced neuropathic pain model; type: functional
[16] = tested on: Mus musculus; assay: Anticonvulsant activity in NMRI mouse assessed as protection against maximal electroshock-induced seizure at 46 mg/kg, ip after 30 mins; type: functional; conditions: route intraperitoneal; outline: as §2
[17] = tested on: Mus musculus; assay: Antinociceptive activity in NMRI mouse assessed as inhibition of formalin-induced neuropathic pain at 79 mg/kg, ip after 30 mins; type: functional; set-up: scale not given: the % may be the effect or the level left; conditions: route intraperitoneal; outline: as §1
[18] = tested on: Mus musculus; assay: Antinociceptive activity in NMRI mouse assessed as inhibition of formalin-induced neuropathic pain at 25 mg/kg, ip after 30 mins; type: functional, organism-based; set-up: dose 25 mg/kg; outline: as §1
[19] = tested on: Mus musculus; assay: Antinociceptive activity in NMRI mouse assessed as inhibition of formalin-induced neuropathic pain at 68 mg/kg, ip after 30 mins; type: functional; set-up: scale not given: the % may be the effect or the level left; conditions: route intraperitoneal; outline: as §1
[20] = tested on: Mus musculus; assay: Antinociceptive activity in NMRI mouse assessed as inhibition of formalin-induced neuropathic pain at 83 mg/kg, ip after 30 mins; type: functional; set-up: scale not given: the % may be the effect or the level left; conditions: route intraperitoneal; outline: as §1

Structure (SMILES): CCCC(CCC)C(=O)O [VALPROIC ACID]
- ED50 [1]: 270 mg/kg

Structure (SMILES): C#CCOCC(N)C(=O)NCc1ccccc1 (racemic)
- minimal effective dose [2]: 130 mg/kg
- Activity [3]: 27%
- ED50 [4]: 74 mg/kg
- ED50 [5]: 46 mg/kg
- TD50 at 0.5 h [6]: 47 mg/kg

Structure (SMILES): N[C@@H](CO)C(=O)NCc1ccccc1
- ED50 [2]: > 62 mg/kg
- ED50 [4]: > 62 mg/kg
- TD50 at 0.5 h [6]: > 110 mg/kg

Structure (SMILES): CC[C@@H](N)C(=O)NCc1ccccc1
- Ratio TD50/ED50 [7]: 4.4
- minimal effective dose [2]: 62 mg/kg
- Activity [8]: inactive
- ED50 [4]: 22 mg/kg
- TD50 at 0.5 h [9]: 80 mg/kg
- ED50 [5]: 16 mg/kg
- ED50 [10]: 11 mg/kg
- Ratio TD50/ED50 [11]: >45
- ED50 [12]: 50 mg/kg
- ED50 [1]: 18 mg/kg
- TD50 at 0.5 h [13]: > 500 mg/kg

Structure (SMILES): CCCC[C@@H](N)C(=O)NCc1ccccc1
- ED50 [2]: 93 mg/kg
- ED50 [4]: > 71 mg/kg
- ED50 [5]: 23 mg/kg

Structure (SMILES): CCOCC(N)C(=O)NCc1ccccc1 (racemic)
- ED50 [2]: 120 mg/kg
- Activity [14]: 19%
- Activity [8]: inactive
- ED50 [4]: 71 mg/kg
- ED50 [5]: 73 mg/kg

Structure (SMILES): CC(C)[C@H](N)C(=O)NCc1ccccc1
- Activity [8]: inactive
- TD50 at 0.5 h [9]: > 300 mg/kg

Structure (SMILES): CC(=O)NC(C(=O)NCc1ccccc1)c1ccsc1 (racemic)
- ED50 [1]: 88 mg/kg

Structure (SMILES): CC(=O)NC(C)C(=O)NCc1ccccc1 (racemic)
- TD50 at 0.5 h [9]: 450 mg/kg
- ED50 [1]: 76 mg/kg

Structure (SMILES): NC(CN1CCOCC1)C(=O)NCc1ccccc1 (racemic)
- ED50 [2]: > 84 mg/kg
- ED50 [4]: 69 mg/kg
- ED50 [5]: 89 mg/kg

Structure (SMILES): COC[C@@H](N)C(=O)NCc1ccccc1
- Activity [8]: inactive
- TD50 at 0.5 h [9]: < 30 mg/kg
- TD50 at 0.5 h [6]: > 120 mg/kg
- Ratio TD50/ED50 [15]: >1.8

Structure (SMILES): CCC(C)C(N)C(=O)NCc1ccccc1 (racemic)
- ED50 [2]: > 120 mg/kg
- Activity [16]: 100%
- ED50 [4]: > 22 mg/kg
- minimal effective dose [5]: 46 mg/kg

Structure (SMILES): CC(N)C(=O)NCc1ccccc1 (racemic)
- Activity [8]: inactive
- TD50 at 0.5 h [9]: > 300 mg/kg
- ED50 [10]: 14 mg/kg
- Ratio TD50/ED50 [11]: >36
- ED50 [1]: > 100 mg/kg
- TD50 at 0.5 h [13]: > 500 mg/kg

Structure (SMILES): N[C@@H](C(=O)NCc1ccccc1)C1CCCCC1
- minimal effective dose [2]: 140 mg/kg
- Activity [17]: 95%
- Activity [18]: inactive
- ED50 [5]: 28 mg/kg

Structure (SMILES): C=CCOCC(NC(C)=O)C(=O)NCc1ccccc1 (racemic)
- TD50 at 0.5 h [9]: < 30 mg/kg
- ED50 [1]: < 30 mg/kg

Structure (SMILES): CCCC(N)C(=O)NCc1ccccc1 (racemic)
- minimal effective dose [2]: 120 mg/kg
- Activity [19]: 17%
- ED50 [5]: 39 mg/kg

Structure (SMILES): CC(=O)NC(C(=O)NCc1ccccc1)c1ccccc1 (racemic)
- ED50 [1]: 20 mg/kg

Structure (SMILES): CC(=O)N[C@@H](C(=O)NCc1ccccc1)C(C)C
- TD50 at 0.5 h [9]: > 300 mg/kg
- ED50 [1]: < 100 mg/kg

Structure (SMILES): CN(C)CC(N)C(=O)NCc1ccccc1 (racemic)
- ED50 [2]: > 110 mg/kg
- ED50 [4]: 83 mg/kg
- ED50 [5]: 94 mg/kg
- Activity [20]: 14%

Structure (SMILES): C[C@H](N)C(=O)NCc1ccccc1
- Activity [8]: inactive
- TD50 at 0.5 h [9]: > 300 mg/kg
- ED50 [10]: > 80 mg/kg
- TD50 at 0.5 h [13]: > 80 mg/kg

Structure (SMILES): C#CCOCC(NC(C)=O)C(=O)NCc1ccccc1 (racemic)
- TD50 at 0.5 h [9]: 59 mg/kg

Structure (SMILES): CC(C)[C@@H](N)C(=O)NCc1ccccc1
- Ratio TD50/ED50 [7]: 4.7
- Activity [8]: inactive
- minimal effective dose [5]: 16 mg/kg
- Ratio TD50/ED50 [15]: 2.4
- TD50 at 0.5 h [13]: > 500 mg/kg

Structure (SMILES): CC(=O)NC(CN(C)C)C(=O)NCc1ccccc1 (racemic)
- TD50 at 0.5 h [9]: < 100 mg/kg
- ED50 [1]: < 30 mg/kg

Structure (SMILES): N[C@H](CCO)C(=O)NCc1ccccc1
- ED50 [2]: > 120 mg/kg
- ED50 [4]: > 67 mg/kg
- ED50 [5]: > 160 mg/kg

Structure (SMILES): CC(=O)N[C@H](C)C(=O)NCc1ccccc1
- TD50 at 0.5 h [9]: 210 mg/kg

Structure (SMILES): COC[C@H](NC(C)=O)C(=O)NCc1ccccc1
- TD50 at 0.5 h [9]: > 300 mg/kg

— ChEMBL document CHEMBL2146408, “Primary amino acid derivatives: compounds with anticonvulsant and neuropathic pain protection activities” (J Med Chem, 2011)
